Consider 38 variants from the RNAGym collection of RNA variant scans (doi:10.1126/science.aae0568).

This sample holds only a part of the variants without activity.

To fix the notation:
B1: tRNA (parent)
chain: GUUCCGUUGGCGUAAUGGUAACGCGUCUCCCUCCUAAGGAGAAGACUGCGGGUUCGAGUCCCGUACGGAACG

This data set covers variants of B1. The data set can be described thus: yeast fitness relative to wild type (ratio to wild type); higher = fitter; tRNA-Arg(CCU), competitive growth, 37 C, YPD. In outline:
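Changes in genotype frequencies gave Darwinian fitness relative to wild type. Frequencies were read by 100-nucleotide paired-end sequencing of gene amplicons before and after pooled Saccharomyces cerevisiae strains, carrying tRNA-Arg(CCU) gene variants at the native locus, were competed in YPD at 37°C for 24 hours in six replicates. A genotype was kept only with ≥ 100 starting reads, and estimates < 0.5 were set to 0.5.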
Turning to GUUUCGUUGGCGUAGUGGUAAUGCGUCUCCCUCCUAAGGAGAAGACUGCGGGUUCGAGUCCCGUACGGAACG [C4U A15G C22U], the yeast fitness came out at 0.559.

In the case of GUUUCGUUGGCGUGCUGGUAACGCGUCUCCCUCCUAAGGAGAAGACUGCGGGUUCGAGUCCCCUACGGAACG [C4U A14G A15C G63C], the yeast fitness is not above 0.5.

GUUGCGUUGGCGUAAUGGUAACGCGUCUCCCUCCUAAGGAGAAGACUGCGGGUUCGAGACCCGGCCGGAACG [C4G U59A U64G A65C]: the yeast fitness was not above 0.5.

As for GUUGCGUUGGCGUAAUGGUAACGCGUCUCCCUCCCAAGGAGAAGACUGCGGGUUCGAGUCCCGUACGGAACG [C4G U35C], the yeast fitness is 0.942.

GUUUCGUUGGCGUACUGGUAACGCGUCUCCCUCCUAAGGAGAAGACUGCGGGUUUGAGUCCCCUACGGAACG [C4U A15C C55U G63C]: the yeast fitness is not above 0.5.

With GUUUCGUUGGCGUACUGGUAACGCGUCUCGCUCCUAAGGAGAAGACUGCGGGUUCGAGUCCCGUACGGUACG [C4U A15C C30G A69U], the yeast fitness was not above 0.5.

With GUUUCGUUGGCGUACUGGUAACGCGUCUCGCUCCUAAGGAGAAGACUGCGGGUUCGAGUCCCGUACGGCACG [C4U A15C C30G A69C], the yeast fitness was not above 0.5.

Consider GUUUCGUUGGCGUUAUGGUAACGCGUCUCACUCCUAAGGAGAAGACUGCGGGUGCGAGUCCCGUCCGGAACG [C4U A14U C30A U54G A65C], for which the yeast fitness came to 0.634.

Take GUUUCGUUGGCGUAGUGGUAACGCGUUUCCCUCCUAAGGAAAAGACUGCGGGUUCGAGUCCCGUACGGAACG [C4U A15G C27U G41A]: the yeast fitness is not above 0.5.

Turning to GUUUCGUUGGCGUACUGGUAACGCGUCUCCCUCCUAAGGAGAAGACUGCGGGUUCGAGUCCCGUACGGAACG [C4U A15C], the yeast fitness worked out at 0.763.

Regarding GUUGCGUUGGCGUAAUGGUAACGCGUCUCCCUCCUAAGGAGAAGACUGCGGGGUCGAGUCCCGUAAGGAACG [C4G U53G C66A], the yeast fitness was not above 0.5.

For GUUGCGUUGGCGUAAUGGUAACGCGUCUCCCUCCUAAGGAGAAGACUGCGGGUUCGAGUCCCGCACGGAACG [C4G U64C], the yeast fitness stood at 0.872.

On to GUUGCGUUGGCGUAAUGGUAACGCGUCUCCCUCCUAAGGAGAAGACUGCGGGUUCGAGUCCCGGACGGAACG [C4G U64G], for which the yeast fitness came to 0.671.

Take GUUGCGUUGGCGUAAUGGUAACGCGUCUCCCUCCUAAGGAGAAGACUGCGGGUUCGAGUCCCGAACGGAACG [C4G U64A]: the yeast fitness stood at 0.707.

For GUUUCGUUGGCGUAAUGGUCACGGGUCUCCCUCCUAAGGAGAAGACUGCGGGUUCAAGUCCAGUACGGAACG [C4U A20C C24G G56A C62A], the yeast fitness was not above 0.5.

For the variant GUUUCGUUGGCGUAGUGGUAACCCGUCUCCCUCCUAUGGAGAAGACUGCGGGUUCGAGUCCCGUUCGGAACG [C4U A15G G23C A37U A65U], the yeast fitness amounted to 0.57.

Consider GUUUCGUUGGCGUCAUGGUAACGCGUCUCCCUCCUAAGGAGAAGACUGGGGGUUGGAGUCCCGUACGGAACG [C4U A14C C49G C55G], for which the yeast fitness is not above 0.5.

For GUUUCGUUGGCGUAGUGGUAACCCGUCUCCCUCCUAUGGAGAAGACCGCGGGUUCGAGUCCCGUUCGGAACG [C4U A15G G23C A37U U47C A65U], the yeast fitness is not above 0.5.

As for GUUUCGUUGGCGUACUGGUAACGCGUCUCCCUCCUAAGGAGAAGACUGCGGGUUCGAGUCCCCUACGGAACG [C4U A15C G63C], the yeast fitness was determined as 0.556.

For GUUUCGUUGGCGUACUGGUAACGCGUCUCCCUCCUAAGGAGAUGACUGCGGGUUCGAGUCCCGUACGGAACG [C4U A15C A43U], the yeast fitness was not above 0.5.

On to GUUGCGUUGGCGUAAUGGUAACGCGUCUCCCUCCUAAGGAGAAGACUGCGGGAUCAAGUCCCGUACGGAACG [C4G U53A G56A], for which the yeast fitness was not above 0.5.

Take GUUUCGUUGGCGUAUUGGUAACGCGUCUCCCUCCUAAGGAGAAGACUGCGGGAUCGAGUCCAGUACGGAACG [C4U A15U U53A C62A]: the yeast fitness is not above 0.5.

Turning to GUUUCGUUGGCGUUAUGGUAACGCGUCUCCCUGCUAAGGAGAAGACUGCGGGUUCGAGUCCCGUACGGUACG [C4U A14U C33G A69U], the yeast fitness is not above 0.5.

For the variant GUUUCGUUGGCGUAGUGGUAACGCGUCUCCCUCCUAAGGAGAAGACUGCGGGUUCGAGUCCCGUUCGGAACG [C4U A15G A65U], the yeast fitness was found to be 0.69.

In the case of GUUUCGUUGGCGUAUUGGUAACGCGUCUCCCUCCUAAGGAGAAGCCUGCGGGUUCGAGUCCCGUACGGAACG [C4U A15U A45C], the yeast fitness was determined as 0.611.

In the case of GUUUCGUUGGCGUAGCGGUAACGCGUCUCCCUCCUAAGGAGAAGACUGCGGGUUCGAGUCCCGUACGGAACG [C4U A15G U16C], the yeast fitness came to 0.728.

In the case of GUUUCGUUGGCGUUAUGGUAACGCGUCUCCCUCCUUAGGAGAAGACUGCGGGUUCGAGUCCCGUACGGAACG [C4U A14U A36U], the yeast fitness came out at 0.545.

On to GUUUCGUUGGCGUACUGGUAACGCGUCUCGCUCCUAAGGAGAAGACUGCGGGUUCGAGUCCCGUACGGAACG [C4U A15C C30G], for which the yeast fitness was not above 0.5.

As for GUUGCGUUGGCGUAAUGGUAACGCGUCUCCCUCCUAAGGAGAAGACAGCGGGUUCGAGUCCCGUACGAAACG [C4G U47A G68A], the yeast fitness is not above 0.5.

GUUUCGUUGGCGUACUGGUAACGCGUAUCCUUCCUAAGGAGAGGACUGCGGGUUCGAGUACCGUACGGAACG [C4U A15C C27A C31U A43G C60A]: the yeast fitness is 0.526.

Turning to GUUUCGUUGGCGUACUGGUAACGCGUCUCCCUCCUAAGGAGAAGACUGCGGGUUCGAGUCCGGUACGGAACG [C4U A15C C62G], the yeast fitness is not above 0.5.

With GUUGCGUUGGCGUAAUGGUAACGCGUCUCCCUCCGAAGGAGACGACCGCGGGUUCGAGUCCCGUACGGAACG [C4G U35G A43C U47C], the yeast fitness is not above 0.5.

For the variant GUUGCGUUGGCGUAAUGGUAACGCGUCUCCCUCCUAAGGAGAAGACUGCGGGUGCGAGUCCAGUACGGAACG [C4G U54G C62A], the yeast fitness is 0.579.

For the variant GUUGCGUUGGCGUAAUGGUAACGCGUCUCCCUCCGAAGGAGAAGACUGCGGGUUCGAGUCCCGUACGGACCG [C4G U35G A70C], the yeast fitness is 0.552.

As for GUUUCGUUGGCGUUAUGGUAACGCGUCUCCCUUCUAAGGAGAAGACUGGGGGUUAGAGUCCCGUACGGAACG [C4U A14U C33U C49G C55A], the yeast fitness is not above 0.5.

Turning to GUUUCGUUGGCGUUAUGGUAACGGGUCUCUCUCCUAAGGAGAAGACUGCGGGUUCGAGUGCUGUACGGAACG [C4U A14U C24G C30U C60G C62U], the yeast fitness was 0.663.

GUUUCGUUGGCGUAAUGGUCACGCGUCUCCCUCCUAAGGAGAAGACUGCGGGUUCGAGUCCCGUCCGGAACG [C4U A20C A65C]: the yeast fitness was 0.719.

For GUUUCGUUGGCGUACUGGUAACGCGUCUUCCUCCUAAGGAGAAGACUGCGGGUCCGAGUCGCAUACGGAACG [C4U A15C C29U U54C C61G G63A], the yeast fitness is not above 0.5.
